# Measurements as given in publication PMC6718330 (European journal of medicinal chemistry, 2019).
# Entries after “also recorded” stand apart in the source; their conditions may differ.
# B1: IFN-γ: Interferon gamma (100 ng/mL, Sigma) used to stimulate macrophages as comparison treatment (protein, UniProt P01579 24-161, looked up)
# Interferon gamma: QDPYVKEAENLKKYFNAGHSDVADNGTLFLGILKNWKEESDRKIMQSQIVSFYFKLFKNFKDDQSIQKSVETIKEDMNVKFFNSNKKKRDDFEKLTNYSVTDLNVQRKAIHELIQVMAELSPAAKTGKRKRSQMLFRG
# Key:
# cruzain and rhodesain = experiment: Primary screen of the MMV400 at 5 µM against cruzain and rhodesain; format: biochemical, Trypanosoma cruzi; Trypanosoma brucei; settings: primary screen at 5 µM
# In short: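 Fluorimetric screen of the library at 5 µM against recombinant cruzain and rhodesain (1 nM each). Substrate was 2.5 µM Z-FR-AMC in 0.1 M sodium acetate pH 5.5 with 0.01% Triton X-100 and 1 mM β-mercaptoethanol. Runs had no pre-incubation or 10 min enzyme–compound pre-incubation, two duplicates each. AMC release was read at 340/440 nm for 5 min at 12 s intervals; DMSO and E-64 served as controls.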
# rhodesain = rhodesain (Trypanosoma brucei rhodesiense, UniProt Q95PM0); experiment: Rhodesain enzymatic assay; format: biochemical
# T.cruzi (Y strain) = experiment: Trypomastigote release from T. cruzi-infected peritoneal macrophages; format: cell-based, Trypanosoma cruzi; settings: 50 µM
# cruzain [1] = target: T1, cruzain (Trypanosoma cruzi, UniProt P25779); experiment: Aggregation assays against cruzain; format: biochemical; settings: for Sensitivity of inhibition to pre-incubation with BSA: BSA 2 mg/mL in Triton X-100 0.001%; for Sensitivity of inhibition to detergent (Triton X-100): absence, 0.01% and 0.1% Triton X-100, 10 min pre-incubation with cruzain
# T1 sequence (P25779 123-467): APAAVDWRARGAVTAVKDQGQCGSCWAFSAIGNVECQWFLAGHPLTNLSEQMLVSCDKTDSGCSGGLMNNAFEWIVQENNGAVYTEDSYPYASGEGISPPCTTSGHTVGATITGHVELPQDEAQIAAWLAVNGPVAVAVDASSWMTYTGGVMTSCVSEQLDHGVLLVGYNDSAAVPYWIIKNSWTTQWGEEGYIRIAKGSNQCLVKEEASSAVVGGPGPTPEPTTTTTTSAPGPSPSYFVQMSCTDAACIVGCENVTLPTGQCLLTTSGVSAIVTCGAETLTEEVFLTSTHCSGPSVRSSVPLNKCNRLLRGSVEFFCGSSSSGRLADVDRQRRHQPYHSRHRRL
# In short: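 Recombinant cruzain (1 nM) was pre-incubated with the test compound for 10 min at room temperature, with no Triton X-100, 0.01% or 0.1% Triton X-100. Percent inhibition was compared across detergent levels. In a BSA variant, compound sat 5 min with BSA (2 mg/mL in 0.001% Triton), then 5 min with cruzain, before substrate was added, run alongside a BSA-free control. Fluorogenic Z-FR-AMC read-out was at 340/440 nm.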
# cruzain [2] = target: T1, cruzain; experiment: Cruzain enzymatic assay; format: biochemical; settings: for Mechanism of inhibition against cruzain: Lineweaver-Burk plots
# rat cathepsin B = rat cathepsin B (Rattus norvegicus, UniProt P00787); experiment: Cathepsin B inhibition assay; format: biochemical; settings: read-out: Inhibition of cathepsin B (greatest observed)
# rat cathepsin B, sequence (P00787 80-339): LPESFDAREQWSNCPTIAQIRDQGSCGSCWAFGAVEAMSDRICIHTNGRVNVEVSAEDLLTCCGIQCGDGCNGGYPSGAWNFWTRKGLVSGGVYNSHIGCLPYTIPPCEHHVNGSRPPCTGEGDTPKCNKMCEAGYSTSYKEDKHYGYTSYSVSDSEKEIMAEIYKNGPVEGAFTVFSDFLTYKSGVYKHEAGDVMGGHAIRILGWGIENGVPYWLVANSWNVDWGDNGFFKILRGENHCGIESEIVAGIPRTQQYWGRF
# In short: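 Buffer: 100 mM sodium phosphate, 100 mM NaCl, 1 mM EDTA, 1 mM DTT, 0.01% CHAPS, 25°C. Test compound at 100 µM or 50 µM, with or without 5 min enzyme pre-incubation. Fluorescence at 380/440 nm for 15 min. Percent inhibition versus 2% DMSO; E64 1 µM positive control. Two independent experiments, each in triplicate.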
# [3] = system: Peritoneal macrophages of C57BL/6 mice; experiment: LDH cytotoxicity assay in peritoneal macrophages; format: cell-based, mouse; settings: 3.125 µM, 24 h
# [4] = system: Nitric oxide levels in macrophage culture; experiment: Nitric oxide detection; format: cell-based, mouse; settings: culture supernatant after 11 days; 12 at 3.125 µM, IFN-γ 100 ng/mL
# In short: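 Peritoneal macrophages from thioglycolate-elicited female C57BL/6 mice (8–10 wk) were plated at 2 × 10^5/well, adhered 3 h, then rested overnight. They were infected 2 h with Y-strain T. cruzi trypomastigotes (5:1 parasite:cell), washed, then given test compound or IFN-γ at 37°C, 5% CO2. Day-11 supernatant plus Griess reagent, 10 min, A540 for nitrite. Three independent experiments in triplicate; mean ± SEM.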
Molecule,Over 50% cruzain and rhodesain inhibition? (cruzain and rhodesain),Sensitivity of inhibition to pre-incubation with BSA (cruzain [1]),also measured
CCOc1ccc(/C=C/c2nc(=O)c3ccccc3o2)cc1 [Compound 1],yes,,
Cn1c(=O)n(C)c2cc(CNCCNc3ccnc4cc(Cl)ccc34)ccc21 [Compound 2],yes,not sensitive to detergent nor BSA incubation,Ki (rhodesain): 1400 nM; Mechanism of inhibition versus rhodesain (rhodesain; Lineweaver-Burk plots): mixed mechanism; also recorded: mixed-type inhibitor; Trypanocidal activity in initial screen (T.cruzi (Y strain)): trypanocidal activity
Cc1cc(Nc2ccc(C)c(Cl)c2)n2nc(C(F)(F)F)nc2n1 [Compound 3],no,,
Cc1nc2ccccc2c(O)c1CC=C(Cl)Cl [Compound 4],yes,,
c1ccc(-c2ccc(-c3nc4ccccc4[nH]3)cc2)cc1 [Compound 5],yes,sensitive to pre-incubation with bovine serum albumin,Fluorescence in the assays (signal interference) (cruzain [1]): displayed fluorescence in the assays; Sensitivity of inhibition to detergent (Triton X-100) (cruzain [1]): highly sensitive to Triton
CCOc1cccc(C(=O)Nc2ccc(-c3nc4ccccc4[nH]3)cc2)c1 [Compound 6],yes,sensitive to pre-incubation with bovine serum albumin,Hill slope of dose-response curve (cruzain [2]; cruzain dose-response curve): 3.9; Fluorescence in the assays (signal interference) (cruzain [1]): displayed fluorescence in the assays; Sensitivity of inhibition to detergent (Triton X-100) (cruzain [1]): highly sensitive to Triton
c1ccc(CNc2nc(Nc3ccccc3)nc3ccccc23)cc1 [Compound 7],yes,not sensitive to detergent nor BSA incubation,inhibition at 100 µM (rat cathepsin B): 29%; Trypanocidal activity in initial screen (T.cruzi (Y strain)): trypanocidal activity; Mechanism of inhibition against cruzain (cruzain [2]): competitive inhibition; Detergent sensitivity of inhibition at 50 µM (cruzain [1]; 50 µM compound): some detergent-sensitivity
COCCNCC(O)Cn1c2ccc(Cl)cc2c2cc(Cl)ccc21 (stereo not shown) [Compound 8],no,sensitive to pre-incubation with bovine serum albumin,Sensitivity of inhibition to detergent (Triton X-100) (cruzain [1]): highly sensitive to Triton
CCOC(=O)c1c(C)n(-c2ccccc2)c2ccc(OC(=O)c3cc(OC)c(OC)c(OC)c3)cc12 [Compound 9],yes,,
CC(=O)c1ccc(NC(=O)CSc2nc(-c3ccccc3Cl)ns2)cc1 [Compound 10],yes,,
Cc1ccc(C(=O)c2oc3ccc4c(C)cc(=O)oc4c3c2C)cc1 [Compound 11],yes,,
"Cl.Cl.Clc1cc(Br)ccc1-c1ccc(CNCC2CCNCC2)o1 [Compound 12, 1-[5-(4-Bromo-2-chlorophenyl)-2-furyl]-N-(4-piperidinylmethyl)methanamine dihydrochloride]",no,not sensitive to detergent nor BSA incubation,Trypanocidal activity in initial screen (T.cruzi (Y strain)): trypanocidal activity; Cytotoxicity against macrophages (LDH levels) [3]: low toxicity against murine macrophages; also recorded: did not exhibit cytotoxic activity; Mechanism of inhibition against cruzain (cruzain [2]): competitive inhibition; Nitric oxide production [4]: independent of NO release
COc1ccc2sc(N(Cc3cccnc3)C(=O)c3ccc(C#N)cc3)nc2c1 [Compound 13],yes,,
FC(F)(F)c1cccc(CNC2CCN(CCc3ccccc3)CC2)c1 [Compound 14],yes,,
COCCNC(=O)c1ccc(OC2CCN(Cc3ccc(F)c(F)c3)CC2)c(Cl)c1 [Compound 15],yes,,Trypanocidal activity in initial screen (T.cruzi (Y strain)): trypanocidal activity
B1,,,Nitric oxide production [4]: increased
